# Most compounds without a hit are left out; they make up all but 0.69% or so of the library.
# Hsp90 block = tumor Hsp90 inhibitors, primary screen, cell lysate, fluorescence polarization, NCI-N417 lysate. Cy3B-geldanamycin FP displacement. AID 429, 2006. inhibition, % at 30 µM. Heat shock protein HSP 90-alpha (Homo sapiens), P07900. actives 0.35% (n = 64,000);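 active means inhibition above 50%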;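 further: 0% = tracer plus lysate wells and 100% = tracer alone without lysate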
# CatS inh = inhibitors of human cathepsin S, biochemical, compound mixtures. P25774. recombinant cathepsin S, AMC dipeptide fluorescence, pooled mixtures. inhibition, %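 (tested at 5 µM per compound within 10-compound mixtures)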. actives 0.06% (n = 62,000). AID 501, 2006; in the data active means inhibition above about 32%, passing the limit was not always enough;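 further: 0% = enzyme without compound and 100% = blank without enzyme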
# Target sequence (P25774 115-331 limits assumed): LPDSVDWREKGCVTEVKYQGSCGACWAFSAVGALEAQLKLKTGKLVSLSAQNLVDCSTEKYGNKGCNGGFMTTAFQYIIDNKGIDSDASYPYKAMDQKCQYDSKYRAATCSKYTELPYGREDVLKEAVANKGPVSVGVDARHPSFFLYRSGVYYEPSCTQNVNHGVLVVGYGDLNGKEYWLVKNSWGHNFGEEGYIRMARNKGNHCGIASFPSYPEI
# AP complement = alternative complement pathway inhibitors, primary screen, biochemical, ELISA, human serum, orthogonally pooled compounds; LPS-coated ELISA, C3 deposition; tested in compound mixtures; actives 0.08% (n = 62,000); inhibition, % at 5 µM;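 active means inhibition above 30% in each of the two pooled mixtures holding the compound, so the lower value exceeds 30%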;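 further: 0% = serum in Mg-EGTA without compound and 100% = EDTA serum blank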
#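 Test system – human serum alternative complement pathway, C3 deposition on LPS-coated wells · Buffer or medium – diluted human serum in Mg2+-EGTA GVB++ · Compound dosing – 5 µM each compound, pools of ten, 50 µM per pool · Schedule – 1 h serum-compound exposure at 37 °C · Measured by – Anti-C3 ELISA, OD 450 nm · Read-out basis – percent inhibition of C3 deposition onto LPS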
# CatL inh = inhibitors of human cathepsin L, biochemical | purified cathepsin L, fluorogenic substrate, fluorescence | inhibition, %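 (tested at 10 µM)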 | actives 0.17% (n = 58,000); in the data active means inhibition above about 45%;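 further: 0% = enzyme with no compound and 100% = no enzyme blank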
# Target sequence (P07711 114-288 limits assumed): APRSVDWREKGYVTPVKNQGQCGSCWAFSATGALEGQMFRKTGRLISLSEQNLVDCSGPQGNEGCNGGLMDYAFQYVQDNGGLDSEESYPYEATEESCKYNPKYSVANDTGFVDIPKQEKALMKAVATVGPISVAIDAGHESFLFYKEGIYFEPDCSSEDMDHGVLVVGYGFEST
# Target sequence (P07711 292-333 limits assumed): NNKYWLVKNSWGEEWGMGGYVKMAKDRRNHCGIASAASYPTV
# CatB mix inh = cathepsin B inhibitors from pooled compounds, primary screen, biochemical, compound mixtures, AMC fluorescence. Purified cathepsin B, AMC dipeptide fluorescence. actives 0.06% (n = 62,000). inhibition, %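 (ten-compound pools at 5 µM per compound and 50 µM total)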. AID 488, 2006. P07858; in the data active means inhibition above about 22%, passing the limit was not always enough;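 further: 0% = enzyme without compound and 100% = no enzyme blank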
# CatB inh = human cathepsin B inhibitors, primary screen, biochemical, fluorogenic substrate. P07858. purified cathepsin B, fluorescence. inhibition, %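 (tested at 10 µM)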. actives 0.1% (n = 63,000); in the data active means inhibition above about 21%;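 further: 0% = enzyme with no compound and 100% = no enzyme blank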
# * hit, by the source's call; ? = inconclusive; / = no result shown.
SMILES,Hsp90 block,CatS inh,AP complement,CatL inh,CatB mix inh,CatB inh
COc1cc(C(=O)Nc2cccc(-c3nc4cc(C)ccc4o3)c2C)cc(OC)c1OC,-3,-9,15,-3,4,3
OCCN(CCO)c1nc(N2CCCCC2)c2nc(N(CCO)CCO)nc(N3CCCCC3)c2n1,61*,17,-6,-22,-8,-1
O=C(O)c1ccccc1C(=O)NCc1ccccc1,/,11,11,-5,-1,-5
O=S(=O)(c1ccccc1Cl)N1CCCC(c2nc(-c3cccnc3)no2)C1 (configuration not stated),-4,-5,-6,14,-4,4
CCN(CC)C(=O)CSc1nnc([C@@H](N)Cc2ccccc2)o1,-1,1,9,83*,-1,-2
COc1nnc(-c2ccc(C)c(S(=O)(=O)NCCO)c2)c2ccccc12,-2,-10,11,-2,-16,3
CC(C)(C)C(=O)Oc1cc(N)n(S(=O)(=O)c2ccc(F)cc2)n1,-3,0,8,-2,4,0
COc1ccc(-n2c(Cc3cccn3C)nnc2SCC(=O)NCc2ccccc2Cl)cc1,-5,0,12,101*,0,0
CCOC(=O)C1=C(C)OC(N)=C(C(=O)OCC)C1c1cccnc1 (configuration not stated),72*,-5,13,13,-1,1
CCOC(=O)NC(=O)CSc1nc(C)cc(C(F)(F)F)c1C#N,-2,1,33*,4,3,1
COc1ccccc1N1CCN(CC(=O)Nc2cc(C)nn2-c2nc(C)cc(C)n2)CC1,/,-12,9,0,2,5
Cc1cc(N2C(=O)CC(N3CCN(C(c4ccccc4)c4ccccc4)CC3)C2=O)no1 (configuration not stated),0,9,4,3,4,4
CC1(C)CCC(NC(=O)[C@@H](N)CCC(=O)O)CC1,2,/,/,/,/,/
COc1ccc(S(=O)(=O)NC(CC(=O)N2CCc3ccccc32)c2ccco2)cc1 (configuration not stated),3,6,10,49*,0,0
CC1CCN(S(=O)(=O)c2ccc(Cl)cc2)CC1,-1,19,3,12,6,0
O=C(CSc1nnc(Cc2cc(=O)[nH]c(=O)[nH]2)n1-c1ccccc1)NCC1CCCO1 (configuration not stated),89*,-8,5,-5,3,1
Cc1cc2ncn(CCOc3ccccc3C#N)c2cc1C,-2,22,-17,18,10,1
Cc1ccc(S(=O)(=O)n2nc(OC(=O)c3cccs3)cc2N)cc1,3,4,15,-7,47*,64*
CC(=O)Nc1ccc(S(=O)(=O)/N=C2\SCCN2S(=O)(=O)c2ccc(NC(C)=O)cc2)cc1,-3,0,8,79*,6,2
O=C(CSc1nnc(Cc2cc(=O)[nH]c(=O)[nH]2)n1-c1ccc(Cl)cc1)NCC1CCCO1 (configuration not stated),-1,7,-4,10,-3,1
O=C(CSc1nnc(-c2ccco2)c(-c2ccco2)n1)Nc1ccccc1,-2,15,-8,31,?,57*
Nc1cc(OC(=O)c2ccco2)nn1S(=O)(=O)c1ccc(F)cc1,-3,-3,-4,8,60*,61*
CCCCCC(=O)N1CC2(C)CN(C(=O)CCCCC)CC(C)(C1)C2=O,120*,-8,1,17,-9,1
CCN(CC)CCCNC(CC(=O)O)C(=O)O (configuration not stated),4,5,5,3,-1,3
COc1cccc(C2CC(c3cccc(Br)c3)n3nc(N)nc3N2)c1 (configuration not stated),-4,-2,17,5,1,-2
SMILES,Hsp90 block,CatS inh,AP complement,CatL inh,CatB mix inh,CatB inh
COc1ccc(N(CC(=O)Nc2cccc(C)c2C)S(=O)(=O)c2c(C)n[nH]c2C)cc1,-3,3,5,12,1,62*
O=c1c2sc3nc(N4CCOCC4)c4c(c3c2ncn1Cc1ccco1)CCCC4,-5,/,/,11,/,5
O=c1oc2c3c4c(cc2s1)CCCN4CCC3,69*,1,30,7,8,4
CCOC(=O)c1cnc(SC2CCc3ccccc3C2=O)nc1N (configuration not stated),56*,5,15,33,1,7
Cc1cc(C)n(C(=O)c2ccc(C)c(S(=O)(=O)N3CCCC3)c2)n1,-8,6,8,-2,4,4
COc1cccc(C(=O)NCC(=O)n2nc(C)cc2C)c1,121*,/,/,3,/,-4
O=C(Nc1nc(-c2ccc3c(c2)OCO3)cs1)C1COc2ccccc2O1 (configuration not stated),91*,15,6,5,2,3
O=C(CN1C(=O)NC2(CCCC2)C1=O)N1CCN(C(=O)c2ccco2)CC1,-2,17,6,9,2,2
O=C(O)CSc1ccccn1,-1,-6,-16,-2,-3,9
COc1cc(NS(=O)(=O)c2ccc(F)c(C#N)c2)c2ncccc2c1,-4,/,/,/,/,/
COC(=O)c1cc(Nc2ncnc3c2cnn3-c2ccccc2)cc(C(=O)OC)c1,-1,23,0,/,0,6
Cc1nnc2ccc(N3CCN(c4ccccn4)CC3)nn12,1,10,-1,/,6,51*
Cn1c(=O)c(=O)n(C)c2cc(S(=O)(=O)N3CCCCCC3)ccc21,-5,-5,10,-5,46*,-8
O=C(OCC(=O)N1CCN(C(=O)c2ccco2)CC1)c1ccccc1OCc1ccc(Cl)cc1,1,11,9,28,1,2
Nc1nc2nonc2nc1N1CCCCC1,3,2,9,17,2,5
CC1=C(C)CS(=O)N(S(=O)(=O)c2ccc(Cl)cc2)C1 (configuration not stated),2,6,-3,/,32*,24*
CN(C)CCCN1C(=O)C(=O)/C(=C(/O)c2ccc(OCc3ccccc3)cc2)C1c1cccnc1 (configuration not stated),78*,-9,6,/,4,1
O=C(CN1C(=O)NC2(CCCCCCC2)C1=O)N1CCOCC1,-3,-6,39*,7,-1,3
